Entries after “also recorded” stand apart in the source; their conditions may differ.
Columns and labels:
[1] = target: dpIRE1α* (dephosphorylated IRE1α*) (Homo sapiens, UniProt O75460); experiment: In vitro determination of dpIRE1α*–inhibitor complex Kdimer; assay type: biochemical; conditions: relative to apo-dpIRE1α*
Summary of the method: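 IRE1α* dephosphorylated overnight at 4 °C with λ-PPase (5:1 molar) in HEPES pH 7.5/NaCl/1 mM MnCl2/DTT/Brij 35; checked by phospho-protein blot. Then titrated two-fold from 2 or 4 μM in Tris pH 7.5 assay buffer; 30 min RT with 50 μM test compound. Alexa647-quencher XBP1 mini-substrate (6 μM final). Fluorescence ex 650/em 665 nm. n=3, mean ± SEM.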

IRE1α* = IRE1α* (Homo sapiens, UniProt O75460); experiment: In vitro determination of IRE1α*–inhibitor complex Kdimer; assay type: biochemical; conditions: inhibitor-bound IRE1α*
XBP1 mRNA splicing = XBP1 mRNA splicing in ER-stressed INS-1 cells; assay type: cell-based, rat; conditions: INS-1 cells treated with brefeldin A or thapsigargin and KIRA8
Summary of the method: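 Parental INS-1 cells on poly-D-lysine, grown 48 h. Test compound or DMSO given 1 h before brefeldin A, thapsigargin or DTT. In the sequential format: 10 μM first compound for 30 min, then second compound (0.5 or 1 μM) for 30 min, then 2 mM DTT. Intron-spanning XBP1 RT-PCR, PstI digest, EtBr gel, % spliced. n=3, mean ± SEM; two-tailed t-test versus DTT.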

[2] = system: mouse splenocytes (C57BL/6); experiment: ELISA for secreted IgM from LPS-treated splenocytes; assay type: cell-based; conditions: 1 μg/mL LPS for three days, 20 μM-1.25 μM
Summary of the method: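 C57BL/6 splenocytes, red cells lysed, CellTrace Violet-loaded, plated at 2.5 × 10^5 cells/well in complete RPMI; ±1 μg/ml LPS; test compound in two-fold dilutions (20–1.25 μM) from DMSO at 1:2000 final; 3 days, 37 °C, 5% CO2. Supernatant IgM by ELISA: 1 μg/ml goat anti-IgM capture, anti-IgM-HRP (1:3000), TMB, 1 N H2SO4 stop, A450. n=3, mean ± SEM; one-tailed t-test.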

[3] = system: mouse splenocytes (C57BL/6); experiment: Plasma cell differentiation of LPS-treated mouse splenocytes, flow cytometry; assay type: cell-based
Summary of the method: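 Splenocytes cultured 3 days ±1 μg/mL LPS with test compound (20–1.25 μM, two-fold, DMSO 1:2000). Cells stained with LIVE/DEAD near-IR (1:1000, 20 min, ice), then anti-CD19/CD45R/CD138 (15 min, ice), then permeabilized for intracellular XBP1s. Plasmablasts gated as CD19+ B220-low CD138-high; division from vital-dye dilution. n=3, mean ± SEM; one-tailed t-test.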

[4] = 1 μg/mL LPS for three days, 20 μM-1.25 μM

Sequence of dpIRE1α* (dephosphorylated IRE1α*) (O75460 547-977): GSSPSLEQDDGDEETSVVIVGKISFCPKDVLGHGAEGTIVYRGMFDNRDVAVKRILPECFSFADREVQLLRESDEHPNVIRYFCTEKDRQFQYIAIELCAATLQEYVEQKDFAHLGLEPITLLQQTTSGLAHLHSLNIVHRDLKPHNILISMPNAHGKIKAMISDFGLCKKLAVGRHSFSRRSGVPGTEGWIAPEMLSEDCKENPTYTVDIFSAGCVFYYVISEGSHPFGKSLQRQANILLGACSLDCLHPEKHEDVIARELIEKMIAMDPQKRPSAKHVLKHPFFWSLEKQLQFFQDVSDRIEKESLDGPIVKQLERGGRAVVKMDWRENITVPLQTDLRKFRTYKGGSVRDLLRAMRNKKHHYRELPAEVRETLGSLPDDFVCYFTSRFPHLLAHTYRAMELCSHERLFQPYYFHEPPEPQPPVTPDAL
Sequence of IRE1α* (O75460 547-977): as above

| lowering of Kdimer of dpIRE1α* when complexed to ligand [1] | Compound | formation of RNase active dimers / dimerization affinity of IRE1α* (IRE1α*) | XBP1 mRNA splicing (XBP1 mRNA splicing) | IgM secretion [2] | XBP1s expression in B cells [3, 4] | plasma cell differentiation, CD138+ [3, 4] | toxicity to splenocytes ([3]; 10 μM and 20 μM KIRA8, LPS, three days) |
| --- | --- | --- | --- | --- | --- | --- | --- |
| ~ 80 times | O=C(Nc1c[nH]nc1-c1nc2ccc(CN3CCOCC3)cc2[nH]1)NC1CC1 [AT9283] | – | – | – | – | – | – |
| – | Cc1ccc2c(NS(=O)(=O)c3ccccc3Cl)cccc2c1Oc1ncccc1-c1ccnc(N[C@H]2CCCNC2)n1 [KIRA8] | unable to form RNase active dimers at any concentration tested | completely suppresses; also recorded: almost completely suppressed | reductions | reductions | reductions | cellular toxicity |
| ~ 80 times | NC(=O)Nc1cc(-c2cccc(F)c2)sc1C(=O)N[C@H]1CCCNC1 [AZD7762] | – | – | – | – | – | – |
